ChEMBL document CHEMBL4371064, “Erythrofordins D and E, two new cassaine-type diterpenes from Erythrophleum suaveolens” (2019)

Key:
Type in all cases: functional
[1] = tested on: COLO 205; experiment: Growth inhibition of human COLO205 cells incubated for 48 hrs by sulforhodamine B assay; settings: COLO 205, 48 h
Summary of the method: (§1)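 Run in the NCI-60 human tumour cell line panel with dose-response testing. GI50 was determined for each cell line from its dose-response data.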

[2] = tested on: MDA-MB-231; experiment: Growth inhibition of human MDA-MB-231 cells incubated for 48 hrs by sulforhodamine B assay; settings: MDA-MB-231, 48 h; summary of the method: as §1
[3] = tested on: NCI-H322M; experiment: Growth inhibition of human NCI-H322M cells incubated for 48 hrs by sulforhodamine B assay; summary of the method: as §1
[4] = tested on: SNB-75; experiment: Growth inhibition of human SNB75 cells incubated for 48 hrs by sulforhodamine B assay; settings: SNB-75, 48 h; summary of the method: as §1
[5] = tested on: SNB-19; experiment: Growth inhibition of human SNB19 cells incubated for 48 hrs by sulforhodamine B assay; settings: SNB-19, 48 h; summary of the method: as §1
[6] = tested on: MCF7; experiment: Growth inhibition of human MCF7 cells incubated for 48 hrs by sulforhodamine B assay; settings: MCF7, 48 h; summary of the method: as §1
[7] = tested on: EKVX; experiment: Growth inhibition of human EKVX cells incubated for 48 hrs by sulforhodamine B assay; summary of the method: as §1
[8] = tested on: UACC-257; experiment: Growth inhibition of human UACC257 cells incubated for 48 hrs by sulforhodamine B assay; settings: UACC-257, 48 h
Summary of the method: (§2)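 Tested in the NCI 60-human-tumour-cell-line screen using the five-dose format. GI₅₀ was derived from each cell line's dose-response. TGI and LC₅₀ were derived from the same dose-response data.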

[9] = tested on: UACC-62; experiment: Growth inhibition of human UACC62 cells incubated for 48 hrs by sulforhodamine B assay; settings: UACC-62, 48 h; summary of the method: as §2
[10] = tested on: SK-MEL-5; experiment: Growth inhibition of human SK-MEL-5 cells incubated for 48 hrs by sulforhodamine B assay; settings: SK-MEL-5, 48 h; summary of the method: as §1
[11] = tested on: MDA-MB-435; experiment: Growth inhibition of human MDA-MB-435 cells incubated for 48 hrs by sulforhodamine B assay; settings: MDA-MB-435, 48 h; summary of the method: as §1
[12] = tested on: OVCAR-8; experiment: Growth inhibition of human OVCAR8 cells incubated for 48 hrs by sulforhodamine B assay; settings: OVCAR-8, 48 h; summary of the method: as §1
[13] = tested on: T47D; experiment: Growth inhibition of human T47D cells incubated for 48 hrs by sulforhodamine B assay; summary of the method: as §2
[14] = tested on: NCI-H226; experiment: Growth inhibition of human NCI-H226 cells incubated for 48 hrs by sulforhodamine B assay; settings: NCI-H226, 48 h; summary of the method: as §1
[15] = tested on: A498; experiment: Growth inhibition of human A498 cells incubated for 48 hrs by sulforhodamine B assay; settings: A498, 48 h
Summary of the method: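 Run within the NCI-60 human tumour cell line panel as a dose-response screen. For each cell line the readouts are GI50, TGI and LC50. Per-line log values also feed a mean-graph analysis, in which the arithmetic mean of the log values across all lines is subtracted from each line's log value.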

[16] = tested on: OVCAR-3; experiment: Growth inhibition of human OVCAR3 cells incubated for 48 hrs by sulforhodamine B assay; settings: OVCAR-3, 48 h; summary of the method: as §1
[17] = tested on: SF-295; experiment: Growth inhibition of human SF295 cells incubated for 48 hrs by sulforhodamine B assay; settings: SF-295, 48 h; summary of the method: as §1
[18] = tested on: HCT-116; experiment: Growth inhibition of human HCT116 cells incubated for 48 hrs by sulforhodamine B assay; settings: HCT-116, 48 h; summary of the method: as §1
[19] = tested on: HCT-15; experiment: Growth inhibition of human HCT15 cells incubated for 48 hrs by sulforhodamine B assay; settings: HCT-15, 48 h; summary of the method: as §1
[20] = tested on: HCC 2998; experiment: Growth inhibition of human HCC2998 cells incubated for 48 hrs by sulforhodamine B assay; settings: HCC 2998, 48 h; summary of the method: as §1
[21] = tested on: SK-MEL-28; experiment: Growth inhibition of human SK-MEL-28 cells incubated for 48 hrs by sulforhodamine B assay; settings: SK-MEL-28, 48 h; summary of the method: as §1
[22] = tested on: RXF 393; experiment: Growth inhibition of human RXF393 cells incubated for 48 hrs by sulforhodamine B assay; settings: RXF 393, 48 h; summary of the method: as §1
[23] = tested on: KM12; experiment: Growth inhibition of human KM12 cells incubated for 48 hrs by sulforhodamine B assay; settings: KM12, 48 h; summary of the method: as §1
[24] = tested on: OVCAR-4; experiment: Growth inhibition of human OVCAR4 cells incubated for 48 hrs by sulforhodamine B assay; settings: OVCAR-4, 48 h; summary of the method: as §1
[25] = tested on: LOX IMVI; experiment: Growth inhibition of human LOXIMVI cells incubated for 48 hrs by sulforhodamine B assay; summary of the method: as §1
[26] = tested on: HOP-92; experiment: Growth inhibition of human HOP92 cells incubated for 48 hrs by sulforhodamine B assay; settings: HOP-92, 48 h; summary of the method: as §1
[27] = tested on: HT-29; experiment: Growth inhibition of human HT-29 cells incubated for 48 hrs by sulforhodamine B assay; settings: HT-29, 48 h; summary of the method: as §1
[28] = tested on: DU-145; experiment: Growth inhibition of human DU145 cells incubated for 48 hrs by sulforhodamine B assay; settings: DU-145, 48 h; summary of the method: as §1
[29] = tested on: 786-0; experiment: Growth inhibition of human 786-0 cells incubated for 48 hrs by sulforhodamine B assay; settings: 786-0, 48 h; summary of the method: as §1
[30] = read-out: pLC50 (the source's name) (converted)

## COC(=O)/C=C1\CC[C@H]2[C@@H](CC(=O)[C@H]3C(C)(C)C(=O)CC[C@]23C)[C@H]1C
[1]
  GI50: 1.23 µM
  LC50: > 34.7 µM
[1]; read-out: pTGI (converted)
  TGI: 5.37 µM
[2]
  GI50: 1.48 µM
  LC50: > 34.7 µM
[2]; read-out: pTGI (converted)
  TGI: 7.94 µM
[3]
  GI50: 0.813 µM
  LC50: 27.5 µM
[3]; read-out: pTGI (converted)
  TGI: 2.51 µM
[4]
  GI50: 0.55 µM
  LC50 (concentration killing 50% of cells): 2.63 µM
[4]; read-out: pTGI (converted)
  TGI: 1.2 µM
[5]
  GI50: 1.2 µM
  LC50: 12.9 µM
[5]; read-out: pTGI (converted)
  TGI: 4.47 µM
[6]
  GI50: 0.955 µM
[6]; [30]
  CC50: > 34.7 µM
[6]; read-out: pTGI
  TGI: > 34.7 µM
[7]
  GI50: 0.407 µM
  LC50: 1.91 µM
[7]; read-out: pTGI (converted)
  TGI: 0.871 µM
[8]
  GI50: 0.891 µM
  LC50: 18.6 µM
[8]; read-out: pTGI (converted)
  TGI: 2.45 µM
[9]
  GI50: 0.832 µM
  LC50: 11.5 µM
[9]; read-out: pTGI (converted)
  TGI: 2.29 µM
[10]
  GI50: 0.708 µM
  LC50: 3.16 µM
[10]; read-out: pTGI (converted)
  TGI: 1.48 µM
[11]
  GI50: 1.07 µM
  LC50: 20.4 µM
[11]; read-out: pTGI (converted)
  TGI: 3.8 µM
[12]
  GI50: 0.851 µM
  LC50: 11 µM
[12]; read-out: pTGI (converted)
  TGI: 2.29 µM
[13]
  GI50: 1 µM
  LC50: > 34.7 µM
[13]; read-out: pTGI (converted)
  TGI: 2.95 µM
[14]
  GI50: 0.617 µM
  LC50: 2.63 µM
[14]; read-out: pTGI (converted)
  TGI: 1.29 µM
[15]
  LC50: > 34.7 µM
[15]; read-out: pTGI (converted)
  TGI: 1.74 µM
[16]
  GI50: 0.661 µM
  LC50: 2.51 µM
[16]; read-out: pTGI (converted)
  TGI: 1.29 µM
[17]
  GI50: 0.741 µM
  LC50: 6.03 µM
[17]; read-out: pTGI (converted)
  TGI: 1.74 µM
[18]
  GI50: 0.646 µM
  LC50: 2.88 µM
[18]; read-out: pTGI (converted)
  TGI: 1.38 µM
[19]
  GI50: 0.692 µM
  LC50: 3.31 µM
[19]; read-out: pTGI (converted)
  TGI: 1.51 µM
[20]
  GI50: 1.45 µM
  LC50: > 34.7 µM
[20]; read-out: pTGI (converted)
  TGI: 8.13 µM
[21]
  GI50: 1.17 µM
  LC50: > 34.7 µM
[21]; read-out: pTGI (converted)
  TGI: 5.01 µM
[22]
  GI50: 0.776 µM
[22]; [30]
  CC50: > 34.7 µM
[22]; read-out: pTGI (converted)
  TGI: 2.57 µM
[23]
  GI50: 1.23 µM
  LC50 (concentration killing 50% of cells): 24 µM
[23]; read-out: pTGI
  TGI: 5.25 µM
[24]
  GI50: 0.676 µM
  LC50: 5.75 µM
[24]; read-out: pTGI (converted)
  TGI: 1.62 µM
[25]
  GI50: 0.692 µM
  LC50: 5.25 µM
[25]; read-out: pTGI (converted)
  TGI: 1.66 µM
[26]
  GI50: 1 µM
  LC50: > 34.7 µM
[26]; read-out: pTGI (converted)
  TGI: 3.47 µM
[27]
  GI50: 0.955 µM
[27]; [30]
  CC50: 12.9 µM
[27]; read-out: pTGI (converted)
  TGI: 2.45 µM
[28]
  GI50: 0.575 µM
  LC50 (concentration killing 50% of cells): 1.95 µM
[28]; read-out: pTGI (converted)
  TGI: 1.05 µM
[29]
  GI50: 0.676 µM
  LC50: 3.16 µM
[29]; read-out: pTGI (converted)
  TGI: 1.45 µM
